The source of these data is ChEMBL document CHEMBL4411265, “Bioactive Pentacyclic Triterpenes from the Root Bark Extract of Myrianthus arboreus, a Species Used Traditionally to Treat Type-2 Diabetes” (J Nat Prod, 2018).

Data set [1] concerns the target T1, Glycogen synthase kinase-3 (Homo sapiens) (UniProt P49840+P49841). The data set can be described thus: Activation of GSK3 phosphorylation in human HepG2 cells at MNTD after 18 hrs by Western blot analysis relative to control. It is filed as cell-based. The method, boiled down:
(§1)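 Confluent H4IIE rat hepatoma cells (DMEM, 10% FBS) or HepG2 human hepatoma cells (DMEM/F12, 10% FBS) exposed 18 h to samples at maximal nontoxic concentration, 0.1% DMSO vehicle; RIPA lysates, 40 μg protein by SDS-PAGE, nitrocellulose blotting, 5% milk block. Antibodies against p-Akt Thr308/Akt, p-AMPKα Thr172/AMPK, p-GSK-3 Ser9/GSK-3, HRP secondary, ECL detection. Phospho/total ratio relative to DMSO; three independent passages.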
(In western blotting, separated proteins are transferred to a membrane and probed.)

A short description of data set [2]: Solubility of the compound in DMSO. It is filed as physicochemical.
The species entered for the next data set is Rattus norvegicus. The data set can be described thus: Activation of AMPK in rat […] cells assessed as increase AMPK phosphorylation at MNTD after 18 hrs by Western blot analysis relative to control. Format: cell-based. The method, boiled down: as §1
Data set [3] deals with T2, Glucose-6-phosphatase catalytic subunit 1 (Rattus norvegicus) (UniProt P43428).
T2 sequence (whole entry): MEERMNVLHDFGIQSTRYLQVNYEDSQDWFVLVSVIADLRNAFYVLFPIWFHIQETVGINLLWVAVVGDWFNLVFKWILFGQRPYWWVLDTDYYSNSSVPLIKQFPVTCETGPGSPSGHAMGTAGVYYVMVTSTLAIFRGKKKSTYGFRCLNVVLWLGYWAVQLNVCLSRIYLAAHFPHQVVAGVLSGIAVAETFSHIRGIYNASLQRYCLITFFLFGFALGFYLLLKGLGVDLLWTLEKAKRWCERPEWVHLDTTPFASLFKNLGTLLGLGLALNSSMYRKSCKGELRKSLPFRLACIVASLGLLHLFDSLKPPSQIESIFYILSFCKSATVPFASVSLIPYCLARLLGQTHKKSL
Nature of the data set: Inhibition of glucose-6-phosphatase in rat […] cells at MNTD using glucose-6-phosphate as substrate preincubated overnight followed by substrate addition and measured after 40 mins relative to control. Format: cell-based. The method, boiled down: (§2)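 H4IIE rat hepatoma cells at 90% confluence treated overnight at maximal nontoxic concentration, 0.1% DMSO vehicle. Lysis in phosphate buffer with 0.05% Triton; lysate incubated with glucose-6-phosphate buffer 40 min at 37 °C. Released glucose read by glucose kit against standard curve, normalized to BCA protein; percent change from vehicle. Means of three experiments in triplicate.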

The target of data set [4] is T3, Glycogen [starch] synthase, liver (Homo sapiens, UniProt P54840).
T3 sequence (P54840 whole entry): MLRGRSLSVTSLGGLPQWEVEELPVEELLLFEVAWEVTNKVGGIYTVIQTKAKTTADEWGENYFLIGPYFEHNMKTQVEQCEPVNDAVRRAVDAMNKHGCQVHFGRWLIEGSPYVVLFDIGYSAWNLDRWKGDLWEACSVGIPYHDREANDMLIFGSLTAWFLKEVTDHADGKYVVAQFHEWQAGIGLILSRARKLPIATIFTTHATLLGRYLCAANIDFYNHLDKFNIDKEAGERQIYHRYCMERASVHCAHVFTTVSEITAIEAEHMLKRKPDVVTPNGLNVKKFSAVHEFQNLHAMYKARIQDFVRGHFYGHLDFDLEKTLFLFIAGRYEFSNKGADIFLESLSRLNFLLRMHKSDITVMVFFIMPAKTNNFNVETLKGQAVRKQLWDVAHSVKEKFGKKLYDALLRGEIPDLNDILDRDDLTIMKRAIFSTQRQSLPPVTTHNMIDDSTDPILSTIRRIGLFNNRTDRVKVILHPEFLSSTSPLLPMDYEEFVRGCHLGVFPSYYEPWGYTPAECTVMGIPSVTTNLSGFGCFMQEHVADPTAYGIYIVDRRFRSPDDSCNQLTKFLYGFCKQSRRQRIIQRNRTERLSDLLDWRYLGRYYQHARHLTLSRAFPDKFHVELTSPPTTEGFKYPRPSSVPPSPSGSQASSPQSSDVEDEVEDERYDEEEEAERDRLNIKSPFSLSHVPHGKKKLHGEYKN
Nature of the data set: Activation of insulin-stimulated glycogen synthase in human HepG2 cells using [U-14C]UDP glucose as substrate preincubated for 18 hrs followed by insulin stimulation and measured after 15 mins by beta-counting method. It is filed as cell-based.

Data set [5] addresses T4, Glycogen [starch] synthase, liver (Homo sapiens) (UniProt P54840).
T4 sequence (whole entry): T3 sequence (P54840 whole entry)
Nature of the data set: Activation of insulin-stimulated glycogen synthase in human HepG2 cells at MNTD using [U-14C]UDP glucose as substrate preincubated for 18 hrs followed by insulin stimulation and measured after 15 mins by beta-counting method relative to control. Format: cell-based.

The target in data set [6] is RAC-alpha serine/threonine-protein kinase (Rattus norvegicus) (UniProt P47196). Nature of the data set: Activation of Akt in rat […] cells assessed as increase in ratio of phosphorylated Akt to total AKt level at MNTD after 18 hrs by Western blot analysis relative to control. Format: cell-based. The method, boiled down: as §1
RAC-alpha serine/threonine-protein kinase (Rattus norvegicus), sequence (P47196 whole entry): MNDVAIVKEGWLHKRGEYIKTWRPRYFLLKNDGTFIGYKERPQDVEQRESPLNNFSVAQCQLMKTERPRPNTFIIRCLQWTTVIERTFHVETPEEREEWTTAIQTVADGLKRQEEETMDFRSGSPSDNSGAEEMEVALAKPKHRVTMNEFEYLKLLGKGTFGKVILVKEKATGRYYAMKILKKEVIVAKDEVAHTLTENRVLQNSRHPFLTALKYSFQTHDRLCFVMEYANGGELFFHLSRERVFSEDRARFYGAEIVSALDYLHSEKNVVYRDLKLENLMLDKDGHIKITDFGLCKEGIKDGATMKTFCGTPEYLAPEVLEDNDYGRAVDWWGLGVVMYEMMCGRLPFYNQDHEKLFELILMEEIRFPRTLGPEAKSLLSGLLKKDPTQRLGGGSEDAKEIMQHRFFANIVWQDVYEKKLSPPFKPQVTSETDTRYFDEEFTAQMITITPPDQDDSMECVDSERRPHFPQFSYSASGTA
The target of data set [7] is T5, Glucose-6-phosphatase catalytic subunit 1 (Rattus norvegicus, UniProt P43428).
T5 sequence (P43428 whole entry): T2 sequence (whole entry)
The data set can be described thus: Inhibition of glucose-6-phosphatase in rat H42E cells using glucose-6-phosphate as substrate preincubated overnight followed by substrate addition and measured after 40 mins. Format: cell-based. The method, boiled down: as §2

The target of data set [8] is T1, Glycogen synthase kinase-3 (Homo sapiens). Nature of the data set: Activation of GSK3 in human HepG2 cells assessed as increase in ratio of phosphorylated GSK3 to total GSK3 level at MNTD after 18 hrs by Western blot analysis relative to control. Format: cell-based. Summed up:
as §1

T1 sequence (P49840 whole entry, looked up): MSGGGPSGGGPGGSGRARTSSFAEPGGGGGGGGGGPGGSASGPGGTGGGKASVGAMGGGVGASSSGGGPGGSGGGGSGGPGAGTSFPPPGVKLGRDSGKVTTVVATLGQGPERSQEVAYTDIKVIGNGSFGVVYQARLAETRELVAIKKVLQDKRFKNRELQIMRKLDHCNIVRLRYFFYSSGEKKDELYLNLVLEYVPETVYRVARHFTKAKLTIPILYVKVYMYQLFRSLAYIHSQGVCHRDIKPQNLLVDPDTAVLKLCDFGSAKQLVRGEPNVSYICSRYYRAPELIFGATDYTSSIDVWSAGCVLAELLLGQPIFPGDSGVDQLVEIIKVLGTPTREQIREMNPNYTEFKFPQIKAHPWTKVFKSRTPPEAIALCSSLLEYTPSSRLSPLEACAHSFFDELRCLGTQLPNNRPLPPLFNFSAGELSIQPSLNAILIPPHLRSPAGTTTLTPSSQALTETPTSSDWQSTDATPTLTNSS
T1 sequence (P49841 whole entry, looked up): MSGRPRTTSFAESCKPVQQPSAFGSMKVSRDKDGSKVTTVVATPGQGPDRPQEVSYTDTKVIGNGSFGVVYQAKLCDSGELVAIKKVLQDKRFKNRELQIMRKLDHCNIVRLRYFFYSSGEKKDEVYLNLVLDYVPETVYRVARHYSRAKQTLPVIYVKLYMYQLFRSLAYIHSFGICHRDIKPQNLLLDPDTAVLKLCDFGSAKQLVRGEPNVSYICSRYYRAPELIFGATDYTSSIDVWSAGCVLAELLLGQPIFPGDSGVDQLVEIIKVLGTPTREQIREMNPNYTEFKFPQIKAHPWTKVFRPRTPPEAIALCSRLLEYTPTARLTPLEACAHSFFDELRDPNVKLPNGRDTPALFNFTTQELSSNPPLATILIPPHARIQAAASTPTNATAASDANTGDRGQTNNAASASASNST

`NC(=O)c1ncn([C@@H]2O[C@H](CO)[C@@H](O)[C@H]2O)c1N` registered a fold change (FC) in data set [1] of 2.

Regarding `CC[C@H](CC[C@@H](C)[C@H]1CC[C@H]2[C@@H]3CC=C4C[C@@H](O)CC[C@]4(C)[C@H]3CC[C@]12C)C(C)C` [BETA-SITOSTEROL], the solubility entry in [2] is listed as “Insoluble”.

One may read the inhibition as the percentage by which the read-out fell short of the control. Low readings indicate a weak effect, high ones a strong effect. By EC50 is commonly meant the concentration needed to bring the measured effect to its halfway point. A low value points to an effect from little substance. As a reminder, the IC50 is the concentration that inhibits the measured activity by half. In the case of `COc1cc(/C=C/C(=O)O[C@H]2[C@H](OC(C)=O)C[C@]3(C)[C@H]4CC=C5[C@H]6[C@](C(=O)O)(CC[C@@H](C)[C@@]6(C)O)CC[C@@]5(C)[C@]4(C)CC[C@H]3C2(C)C)ccc1O`, the fold change (FC) in the data set listed under Rattus norvegicus is 2.2 to 3.5; in [1] it was 2; in [5], 1.5 to 3.5; in [6], 2.2 to 4.8. This compound also yielded an inhibition in [3] of 18 to 32%. In data set [4], this compound had an EC50 of 4.1 µM. For the same compound, in data set [7], the IC50 was determined as 4.8 µM.

On to `COc1cc(/C=C/C(=O)O[C@H]2[C@H](O)C[C@]3(C)[C@H]4CC=C5[C@H]6[C@](C(=O)O)(CC[C@@H](C)[C@@]6(C)O)CC[C@@]5(C)[C@]4(C)CC[C@H]3C2(C)C)ccc1O`, for which the fold change (FC) is 2.2 to 3.5 in the data set filed under Rattus norvegicus, 1.5 to 3.5 in data set [5], 1.8 in [8] and 2.2 to 4.8 in [6]. The inhibition in data set [3] was in the range of 18 to 32%.

`C[C@H]1[C@H](C)CC[C@]2(C(=O)O)CC[C@]3(C)C(=CC[C@@H]4[C@@]5(C)CC[C@H](O)C(C)(C)[C@@H]5CC[C@]43C)[C@H]12`: the fold change (FC) in the data set filed under Rattus norvegicus was 2.2 to 3.5; in data set [1], 2; in [5], 1.5 to 3.5; in data set [6] it was 2.2 to 4.8. This compound displayed an inhibition in data set [3] of 18 to 32%.

With `CC[C@H](/C=C/[C@@H](C)[C@H]1CC[C@H]2[C@@H]3CC=C4C[C@@H](O)CC[C@]4(C)[C@H]3CC[C@]12C)C(C)C` [STIGMASTEROL], in [2], the solubility entry is listed as “Insoluble”.
